Screens as filed in PubChem BioAssay.
An excerpt weighted towards active compounds, which were near 1.4% of everything screened.
Fh CTSL1 inh: counter-screen for PFM18AAP inhibitors: inhibitors of F. hepatica cathepsin L1 | recombinant F. hepatica cathepsin L1, Z-Leu-Arg-MCA fluorescence | inhibition, % at 5.96 µM | 0.49% of 300,000 active | AID 1906;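 active = inhibition above the mean of all tested compounds plus 3 SD, set per screening campaign, cut at about 17% in these data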;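 note: 0% = plate median of test compound wells and 100% = 1 µM Z-Phe-Ala-diazomethylketone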
EBNA-1 inh: blocks EBNA-1 binding to DNA. AID 1950. 0.34% of 300,000 active. EBNA-1 DNA binding, fluorescence polarization. inhibition, % at 14.8 µM; in the data active = inhibition above about 28%
ZTA counter: counter-screen for EBNA-1 inhibitors: inhibitors of Epstein-Barr virus ZTA | P03206 | ZTA-DNA binding, fluorescence polarization | inhibition, % at 11 µM | 0.15% of 320,000 active; in the data active = inhibition above about 33%
Target sequence (P03206 whole entry, looked up): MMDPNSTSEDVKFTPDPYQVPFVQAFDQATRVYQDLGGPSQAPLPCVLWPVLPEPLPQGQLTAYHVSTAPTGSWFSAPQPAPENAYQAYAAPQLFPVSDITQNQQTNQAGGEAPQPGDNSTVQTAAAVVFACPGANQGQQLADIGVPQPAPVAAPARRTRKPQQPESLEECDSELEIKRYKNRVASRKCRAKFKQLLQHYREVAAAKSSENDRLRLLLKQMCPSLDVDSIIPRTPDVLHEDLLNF
HCV NS3 hel inh: HCV NS3 helicase inhibition; NS3 helicase DNA unwinding, Cy5 molecular beacon fluorescence; inhibition, % at 10.9 µM; 0.56% of 290,000 active; AID 1800;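 active = inhibition above the mean of all tested compounds plus 3 SD, set per campaign, cut at about 35% in these data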;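 note: 0% = DMSO wells and 100% = thioflavine S control wells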
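Material: hepatitis C virus NS3 helicase domain fragment enzyme; measured by: Cy5 fluorescence, 0 and 60 min reads; control set: DMSO and thioflavine S; incubation: 60 min unwinding reaction at 25 °C after ATP addition; read-out basis: % inhibition from 60/0 min fluorescence ratio, DMSO 0%, thioflavine S 100%; repeats: singlicate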
Zta DNA confirm: confirmation of Epstein-Barr virus ZTA DNA binding inhibitors | shares compounds with ZTA counter | AID 2361 | Zta-ZRE DNA binding, fluorescence polarization | 30% of 320 active | inhibition, % at 11.1 µM;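 active = mean inhibition across triplicate runs above the hit threshold derived for the original primary screen, cut at about 33% in these data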;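 note: 0% = Zta with DMSO and 100% = wells lacking Zta protein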
EBNA-1 counter: counter-screen for ZTA inhibitors: EBNA-1 DNA binding inhibition. shares compounds with ZTA counter. fluorescence polarization. inhibition, % at 14.8 µM. 320 tested, under 10 active. AID 2362; call rule not given here
Numbers without * were called inactive; / = not tested or not shown.

SMILES | Fh CTSL1 inh | EBNA-1 inh | ZTA counter | HCV NS3 hel inh | Zta DNA confirm | EBNA-1 counter
CCCN(CCC)C(=O)COc1cc(=O)n(CC)c2ccccc12 | 3 | 0 | 118* | 0 | -3 | -3
O=C(Nc1cc(S(=O)(=O)N2CCOCC2)ccc1N1CCOCC1)c1ccc(Cl)nc1 | -4 | 7 | 34* | 4 | 5 | 5
Cc1ccc(-n2c(=O)[nH]c3c(C(N)=O)nc(C(C)C)nc32)cc1 | 1 | 4 | -14 | -1 | / | /
NC1=NC[C@H](c2ccccc2)N1CCCCC1CCCCC1 | 3 | 6 | 33* | / | 2 | -13
C#CCOCCOCCOCCNc1nc(N2CCN(C(=O)CCCCCCCCCCNC(=O)[C@@H](CCC(=O)O)n3cc(CCCCCN)nn3)CC2)nc(N2CCN(C(=O)CCCCCCCCCCNC(=O)[C@H](CO)n3cc(CCCCCN)nn3)CC2)n1 | 6 | 4 | 37* | / | -7 | -8
COc1ccc(Br)cc1CNc1ccc(O)cc1 | 1 | -1 | 40* | 9 | -5 | 0
O=C(NCC(=O)N(c1cccnc1)C(C(=O)NC1CCCC1)c1cccs1)c1cccs1 (centres undefined) | -4 | -9 | -4 | 3 | / | /
CN=Cc1nc(-c2ccccc2)oc1O | 7 | -8 | 0 | -5 | / | /
CN(C(=O)c1cccc(C#N)c1)c1nnc(C2CCCO2)s1 (centres undefined) | 0 | -2 | 110* | -12 | 4 | 1
O=C(Nc1ccc(N2CCOCC2)c2nonc12)C1CCCC1 | -4 | 17 | 8 | -1 | / | /
CCOc1ccc(NC(=S)Nc2ccc3nsnc3c2)cc1 | 110* | 4 | 67* | -5 | 1 | 1
COCCCN(C(=O)c1cc2c(s1)CCCCC2)c1c(N)n(Cc2ccccc2)c(=O)[nH]c1=O | -6 | 12 | 162* | / | 15 | 0
Cc1ccccc1-c1cc(=O)c2c(O)cccc2o1 | 4 | 8 | 2 | / | / | /
COc1ccc(/C=N/NC2=NS(=O)(=O)c3ccccc32)cc1 | 2 | -4 | -17 | 31 | / | /
COc1ccc(C(=O)N/N=C/c2ccc(OC)c(COc3ccccc3)c2)cc1 | -1 | 1 | -8 | -8 | / | /
CCOc1ccccc1CN1CCC(n2nccc2NC(=O)CCCc2ccccc2)CC1 | -1 | 8 | 4 | -61 | / | /
Cc1ccc(C(C(=O)NC2CCCC2)N(Cc2ccc3c(c2)OCO3)C(=O)c2snc(C(N)=O)c2N)cc1 (centres undefined) | 6 | 5 | 57* | -7 | 1 | -9
COc1ccc2nc(SCC(=O)Nc3cc(C)on3)c(C#N)cc2c1 | -1 | -6 | 50* | 6 | 11 | 6
Cc1cc(C)cc(NC(=O)COC(=O)CNC(=O)C2CCCCC2)c1 | / | / | 7 | / | / | /
Cc1ccc(-c2nn(-c3ccccc3)cc2C(=O)O)o1 | 0 | 4 | 37* | 10 | -2 | -13
COc1cccc2c1-c1c(O)cccc1C2=O | 4 | 0 | 27 | 7 | / | /
CCOC(=O)N=S(=O)(Oc1ccc([N+](=O)[O-])cc1)c1ccc(Cl)cc1 (centres undefined) | -4 | -1 | 0 | -5 | / | /
CCOC(=O)c1cc2c(C)n(-c3ccc(N(C)C)cc3)c(C)c2cc(C(=O)OCC)c1=O | -3 | -6 | 160* | 1 | 6 | -1
O=C(CSc1nnc(-c2ccc(Br)cc2)o1)Nc1cccc(C(=O)O)c1 | -2 | 0 | 12 | 4 | / | /
CCN(CC)CCOC(=O)c1ccc(N/C=C(/C#N)c2nc(-c3ccc(OC)c(OC)c3)cs2)cc1 | 2 | 2 | 74* | 11 | 51* | 20
SMILES | Fh CTSL1 inh | EBNA-1 inh | ZTA counter | HCV NS3 hel inh | Zta DNA confirm | EBNA-1 counter
Cc1ccc2nc(SCC(=O)N3CCCCCC3)nc(=O)n2c1 | 1 | 7 | -6 | / | / | /
Cc1ccc(C(=O)NNC(=O)Cn2nnc3ccccc32)cc1 | -2 | 3 | 2 | 5 | / | /
C=CCn1cnc2c(c1=O)c1nc3ccccc3nc1n2-c1ccc(C)cc1 | -1 | -1 | 4 | -14 | / | /
O=C(CN1C(=O)/C(=C/c2ccco2)SC1=S)Nc1ccc(C(=O)O)c(O)c1 | 3 | 12 | 57* | 27 | 19 | -5
Cc1ccccc1OCCNC(=O)/C=C/c1ccccc1 | 2 | -4 | 129* | 7 | -12 | -4
COc1ccc(OC)c(-c2oc3ccccc3c(=O)c2O)c1 | -1 | -8 | 0 | -3 | / | /
COc1cccc(Cn2cccc(NC(=O)NCc3ccccc3)c2=O)c1 | 2 | -13 | -10 | 1 | / | /
COc1ccc(NC(=S)Nc2ccc3nsnc3c2)cc1 | 99* | 20 | 38* | -2 | 5 | -2
COc1ccc(C2=[N+](C)CCn3cccc32)c(OC)c1 | 6 | 12 | 33* | 3 | 1 | 1
CCCC(=O)Nc1ccc2oc(-c3cccnc3)nc2c1 | -2 | -7 | 45* | -4 | 2 | -5
COc1ccc(OC)c(NC(=S)NCc2cccs2)c1 | -2 | -1 | 9 | -6 | / | /
O=C(/C=C/c1ccco1)NC(=S)Nc1ccc(C(=O)O)cc1 | -3 | -11 | 54* | 30 | 38* | 1
COc1ccc(C(=O)CSc2cc(C)nc(SCC(=O)c3ccc(C)cc3)n2)cc1 | 2 | 2 | -10 | 5 | / | /
COc1ccc(Nc2nc(C)nc3c2oc2ccccc23)c(OC)c1 | 5 | 0 | 39* | -14 | 23 | -4
CC1(c2ccccc2)CC(C)(C)N(C(=O)C2CCCO2)c2ccccc21 (centres undefined) | -3 | -14 | 2 | -4 | / | /
Cn1c(=O)c2c(-c3ccccc3)n(Cc3cccnc3)cc2n(C)c1=O | -2 | -1 | -6 | -9 | / | /
COc1ccc(S(=O)(=O)NCCc2cn3nc(C)c(C)nc3n2)cc1 | 4 | 7 | -1 | 0 | / | /
Cc1ccc(C(C(=O)NC2CCCC2)N(C(=O)c2csnn2)c2cccc(F)c2)o1 (centres undefined) | 1 | 6 | -2 | 7 | / | /
COc1cc(/C=C/C(=O)/C=C(O)/C=C/c2ccc(O)c(OC)c2)ccc1O | / | / | 34* | / | 14 | -8
CN(CCCNC(=O)c1cccn2c(=O)c3ccccc3nc12)Cc1ccccc1 | 2 | 3 | 11 | -91 | / | /
